ChEMBL document CHEMBL4393676, “Design, Synthesis, and Preclinical Characterization of Selective Factor D Inhibitors Targeting the Alternative Complement Pathway” (J Med Chem, 2019)
Values after ≈ are worked out from the molar mass of the structure shown.

Legend:
[1] = Clearance in C57BL/6 mouse at 1 mg/kg, iv or 10 mg/kg, po administered via gavage by HPLC-MS/MS analysis; type: ADME, organism-based; details: in vivo
[2] = Oral bioavailability in C57BL/6 mouse 10 mg/kg by HPLC-MS/MS analysis; type: ADME, organism-based; details: in vivo; for bioavailability: C57BL/6, mouse
[3] = Cmax in C57BL/6 mouse at 10 mg/kg, po administered via gavage by HPLC-MS/MS analysis; type: ADME, organism-based; parameters: dose 10 mg/kg, route oral; details: in vivo
[4] = AUC (0 to 7 hrs) in C57BL/6 mouse at 1 mg/kg, iv by HPLC-MS/MS analysis; type: ADME, organism-based; parameters: dose 1 mg/kg, time < 7 hr, route intravenous; details: in vivo; for AUC(0-t) at 7 h: C57BL/6, mouse
[5] = Volume of distribution at steady state in C57BL/6 mouse at 1 mg/kg, iv or 10 mg/kg, po administered via gavage by HPLC-MS/MS analysis; type: ADME, organism-based; details: in vivo, read-out: Vdss
[6] = Elimination half life in C57BL/6 mouse at 1 mg/kg, iv by HPLC-MS/MS analysis; type: ADME, organism-based; details: in vivo, read-out: beta t1/2 (converted)
[7] = AUC (0 to 7 hrs) in C57BL/6 mouse at 10 mg/kg, po administered via gavage by HPLC-MS/MS analysis; type: ADME, organism-based; parameters: time < 7 hr, dose 10 mg/kg, route oral; details: in vivo; for AUC(0-t) at 7 h: C57BL/6, mouse
[8] = Solubility of the compound at pH 6.8; type: physicochemical; details: buffer
Coagulation factor XI = Coagulation factor XI (Homo sapiens, UniProt P03951); test: Inhibition of F11a (unknown origin)
Tryptase beta-2 = Tryptase beta-2 (Homo sapiens, UniProt P20231); test: Inhibition of tryptase-beta2 (unknown origin)
Mus musculus [9] = test: Suppression of LPS-induced alternative complementation pathway in human FD knock-in C57BL/6 mouse assessed as reduction in plasma Ba level treated via oral gavage […] prior to LPS stimulation and measured up to 24 hrs post-dose; type: functional, organism-based
[10] = Dose normalized AUC in Brown Norway rat plasma at 10 mg/kg, po administered via gavage by HPLC-MS/MS analysis; type: ADME, organism-based; details: in vivo
Outline: (§1)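 Three-month-old Brown Norway rats given single 10 mg/kg oral gavage, suspension in 0.5% HPMC/0.1% Tween 80. Plasma and both eyes' retina and posterior eye cup (RPE/choroid plus posterior sclera) taken from 2 rats per time at 0.25, 0.5, 1, 3, 6, 24 h; tissues homogenized in PBS with 10% acetonitrile, supernatants by HPLC-MS/MS. AUC dose normalized.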

[11] = Dose normalized AUC in Brown Norway rat posterior eye cup at 10 mg/kg, po administered via gavage by HPLC-MS/MS analysis; type: ADME, organism-based; details: in vivo; outline: as §1
[12] = Dose normalized AUC in Brown Norway rat retina at 10 mg/kg, po administered via gavage by HPLC-MS/MS analysis; type: ADME, organism-based; details: in vivo; outline: as §1
[13] = Plasma concentration in Brown Norway rat at 10 mg/kg, po administered via gavage measured at 24 hrs post dose by HPLC-MS/MS analysis; type: ADME, organism-based; outline: as §1
[14] = Drug level in Brown Norway rat posterior eye cup at 10 mg/kg, po administered via gavage measured at 24 hrs post dose by HPLC-MS/MS analysis; type: ADME, organism-based; details: read-out: Drug uptake; outline: as §1
[15] = Drug level in Brown Norway rat retina at 10 mg/kg, po administered via gavage measured at 24 hrs post dose by HPLC-MS/MS analysis; type: ADME, organism-based; details: in vivo, BLD = below limit of detection; outline: as §1
[16] = Time at which posterior eye cup concentration stays above in vitro IC50 for inhibition of FD-mediated alternative complementation pathway in 50% human whole blood in Brown Norway rat at 10 mg/kg, po; type: organism-based; details: in vivo; outline: as §1
Mus musculus [17] = test: Suppression of intravitreal injection-activated alternative complementation pathway in human FD knock-in C57BL/6 mouse model of local ocular injury assessed as reduction in ocular Ba level treated via oral gavage 2 hrs prior to intravitreal injection and measured after 4 hrs by Western blot analysis; type: functional, organism-based
Outline: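 Human FD knock-in mice dosed by oral gavage (3 or 10 mg/kg) at time 0; 2 h later anesthetized and injected intravitreally with 1 µL sterile PBS. Eyes taken 4 h after injection; lysates analysed for Ba by Western blot, relative to vehicle, mean ± SEM.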

[18] = Clearance in Beagle dog at 1 mg/kg, iv or 10 mg/kg, po administered via gavage by HPLC-MS/MS analysis; type: ADME, organism-based, Canis lupus familiaris; details: in vivo
Outline: (§2)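 Beagle dogs, n=3 per route: IV 1 mg/kg in 2% 1N HCl, 20% PEG 300, 50% of 20% solutol in PBS; PO gavage 10 mg/kg as solution in 20% PEG 300, 10% solutol HS15, 70% citrate buffer pH 3. Blood at 5 min (IV), 15 min, 0.5, 1, 2, 4, 7, 24 h; HPLC-MS/MS (ESI positive); non-compartmental analysis; mean ± SD.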

[19] = Volume of distribution at steady state in Beagle dog at 1 mg/kg, iv or 10 mg/kg, po administered via gavage by HPLC-MS/MS analysis; type: ADME, organism-based, Canis lupus familiaris; details: in vivo, read-out: Vdss; outline: as §2
[20] = Half life in Beagle dog at 1 mg/kg, iv or 10 mg/kg, po administered via gavage by HPLC-MS/MS analysis; type: ADME, organism-based, Canis lupus familiaris; details: in vivo; outline: as §2
[21] = AUClast in Beagle dog at 10 mg/kg, po administered via gavage by HPLC-MS/MS analysis; type: ADME, organism-based, Canis lupus familiaris; parameters: dose 10 mg/kg, time 0 - last, route oral; details: in vivo; outline: as §2
[22] = Cmax in Beagle dog at 10 mg/kg, po administered via gavage by HPLC-MS/MS analysis; type: ADME, organism-based, Canis lupus familiaris; parameters: dose 10 mg/kg, route oral; details: in vivo; outline: as §2
[23] = Tmax in Beagle dog at 10 mg/kg, po administered via gavage by HPLC-MS/MS analysis; type: ADME, organism-based, Canis lupus familiaris; details: in vivo; outline: as §2
[24] = Oral bioavailability in Beagle dog at 10 mg/kg administered via gavage by HPLC-MS/MS analysis; type: ADME, organism-based, Canis lupus familiaris; details: in vivo; outline: as §2

SMILES	clearance [1] [mL/min/kg]	Cmax [3] [µM]	Vd [5] [L/kg]	half-life [6] [h]	bioavailability [2] [%]	AUC(0-t) at 7 h [4] [µM·h]	AUC(0-t) at 7 h [7] [µM·h]	also measured
N[C@H](CO)c1cccc(-c2cc(Br)cc(COc3ccccc3CC(=O)O)c2)c1	0.7	26	0.1	2.5				F ([2]; mouse): 25%; AUC ([4]; mouse, 7 h): 48.7 µM·h; AUC ([7]; mouse, 7 h): 11.6 µM·h
N[C@H](CCO)c1cccc(-c2cccc(COc3ccccc3CC(=O)O)c2)c1	8.7	10.7	0.3	1.3	39	4.97	19.5	
NCc1cccc(-c2cccc(COc3ccccc3CC(=O)O)c2)c1	14				100			
NCc1cccc(-c2cccc(C(=O)Nc3ccccc3CC(=O)O)c2)c1	22				10			solubility [8]: 220 µM (≈ 79.3 µg/mL); IC50 (Coagulation factor XI): 2.8 µM; IC50 (Tryptase beta-2): 2.3 µM
N[C@H](CO)c1cccc(-c2cccc(COc3ccccc3CC(=O)O)c2)c1	2.6	31	0.3	1.6	83	16.1	125	Activity (Mus musculus [9]): Dose-dependent effect; AUC/dose [10]: 2300 nM·h; AUC/dose [11]: 1160 nM·h; AUC/dose [12]: 8 nM·h; concentration at 24 h [13]: 0.034 µM; concentration at 24 h [14]: 0.29 µM; Drug uptake [15]: Bld; Time [16]: > 24 h; Activity (Mus musculus [17]): Dose-dependent effect; clearance [18]: 3.8 mL/min/kg; Vd [19]: 0.8 L/kg; half-life [20]: 3.8 h; AUC(0-t) [21]: 85 µM·h; Cmax [22]: 16.5 µM; Tmax [23]: 0.8 h; bioavailability [24]: 70%
